MT stabilizer: microtubule stabilization, imaging screen; HeLa tubulin immunostaining HCS, 24 h; share of cells brighter than vehicle mean+2SD; % tubulin-high responders, % at 10 µM; 0.83% of 200,000 active; AID 2205;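 active = plate Z-score above 3 for both tubulin-high and condensed-nucleus cell shares, with cell loss under 80%, at 10 µM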;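 also: anti alpha tubulin signal scored within the nucleus-defined area of each cell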
b-catenin transl: modulators of beta-catenin nuclear translocation. HeLa beta-catenin nuclear translocation, immunofluorescence imaging. AID 1665. 0.3% of 190,000 active. nuclear translocation activity, % at 5 µM;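 active = nuclear translocation activity above 50% at 5 µM, with a well cell count of 50 or more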;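 also: per-cell ratio of nuclear to cytoplasmic median beta-catenin stain intensity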
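Technique: fluorescence imaging of beta-catenin antibody stain plus DAPI / Material: human HeLa cell line / Incubation: compound treatment 24 h, 37°C, 5% CO2 / Read-out basis: % activation of per-cell nuclear versus cytoplasmic median beta-catenin signal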
Dynein cargo inh: blocks dynein driven cargo transport along microtubules. 3617.4 mouse cells, GR-EGFP nuclear translocation imaging; test concentration mostly 20 µM; stimulated with dexamethasone, 1 µM; active compounds read low. z-score, hits read low. 0.47% of 220,000 active;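 active = plate z-score of nuclear minus cytoplasmic receptor signal below a set negative limit, without overly bright fluorescence or cell loss, cut at about -3.5 in these data, passing the limit was not always enough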;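 also: z-score of nuclear minus cytoplasmic ring GR-EGFP intensity difference per well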
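Buffer or medium – tet-free medium with charcoal-stripped serum · Signal – automated 10x imaging of fixed Hoechst-stained cells · Also added – dexamethasone agonist, 1.0 µM final, for 30 min · Incubation – induction 48 h, compound 1 h, agonist 30 min · Read-out – GR-EGFP nuclear translocation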
L major viab: reduces viability of Leishmania major promastigotes; inhibition, % at 10 µM; resazurin fluorescence viability; 9% of 200,000 active; in the data active = inhibition above about 50%;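 also: promastigotes grown with compound for 44 hours at 28 °C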
CHOP inhibitor: inhibitors of CHOP induction in ER stress response. CHO-K1 CHOP-promoter luciferase, tunicamycin-induced, 15-18 h. inhibition, % at 10 µM. 3.8% of 220,000 active;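 active = compounds that reduced the stress-induced luciferase reporter signal by more than about 70% of percent inhibition, limit read from the data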
Autophagy HCS: autophagy modulation, high-content screen; MEF GFP-LC3 puncta imaging; test concentration mostly 10 µM; calls only at 10 µM (by protocol); 0.98% of 190,000 active; AID 463193;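 active = percentage of spot-positive cells more than 3 SD above its plate mean, without a fluorescence outlier flag or 80% toxicity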
CHOP confirm: confirmation of CHOP induction inhibitors; shares compounds with CHOP inhibitor; CHO-CHOP promoter luciferase reporter, tunicamycin-induced, luminescence; inhibition, % at 10 µM; 45% of 2,100 active;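 active = mean of three repeat readings of reporter signal inhibition above a set limit, cut at about 70% in these data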
Large screens that a line does not name were inactive (follow-up assays come after a bar, where shown); ! = not active in a repeat. An excerpt weighted towards active compounds, which were near 12% of everything screened.

N=C1/C(=C\c2ccc(-c3ccc(C(=O)O)cc3)o2)C(=O)N=C2SC=C(c3ccccc3)N12	CHOP inhibitor 100 (no result: MT stabilizer, L major viab, Autophagy HCS) | CHOP confirm inactive
CCCCC1=CC2=C(c3ccco3)C(=O)C(C)(OC(=O)c3ccc(OC)cc3)C(=O)C2=CN1C1CCCCC1 (stereo unspecified)	CHOP inhibitor 101 (no result: MT stabilizer, L major viab, Autophagy HCS) | CHOP confirm inactive
O=C(COc1ccc(Cl)cc1Cl)NCCC1=CCCCC1	CHOP inhibitor 107 | CHOP confirm 115
Cc1nn(C)cc1/C=N/NC(=O)Cn1nccc1C	none
COc1ccc(C2=C(CN(C)C)C(c3ccccc3)c3ccccc3O2)cc1 (stereo unspecified)	L major viab 100!, CHOP inhibitor 104! | CHOP confirm inactive
Cn1c(CCNC(=O)c2ccc(Cl)c(Cl)c2)nnc1SCc1ccc(Cl)c(Cl)c1	CHOP inhibitor 100 | CHOP confirm inactive
CCOC(=O)c1c(/N=C/C2=C(O)CC(C)(C)CC2=O)sc(C)c1C	none
Cc1ccc(Cl)cc1NC1=C/C(=N\S(=O)(=O)c2cccs2)c2ccccc2C1=O	MT stabilizer 33, L major viab 100, CHOP inhibitor 109 (no result: b-catenin transl) | CHOP confirm 116
Cc1cc(=O)n2c3c(sc2n1)C(=O)N(Cc1ccccc1)C3=O	CHOP inhibitor 105 (no result: b-catenin transl) | CHOP confirm inactive
S=C(NCc1ccco1)N1CCN(c2ccc(Cl)cc2)CC1	none
CCn1ncc(Cl)c1C(=O)Nc1cc(Cl)ccc1Cl	CHOP inhibitor 100 | CHOP confirm inactive
COc1cc(CNCCNC(=O)c2nonc2N)ccc1OCc1ccc(Cl)nc1	none
CCOC(=O)c1csc(NC(=O)Nc2cccc(Cl)c2)n1	L major viab 87, CHOP inhibitor 98 | CHOP confirm inactive
O=C(Cc1csc(Nc2nc(=S)[nH]c3ccccc23)n1)NCCCN1CCN(c2ccccc2F)CC1	CHOP inhibitor 105, Autophagy HCS active | CHOP confirm 85
Cc1ccc(OCC(=O)N/N=C/c2cn[nH]c2-c2ccc(Cl)c(Cl)c2)cc1	CHOP inhibitor 99 | CHOP confirm 72
O=C(O)CCC(=O)Nc1ccc(C(=O)OCC(=O)c2ccc(Cl)cc2Cl)cc1	none
CC(C)(C)C(=O)c1no[n+]([O-])c1/C(=N/O)C(C)(C)C	CHOP inhibitor 107.7 | CHOP confirm 78.1
CCOC(=O)COc1ccccc1/C=C\[N+](=O)[O-]	Dynein cargo inh -3.6, L major viab 100, CHOP inhibitor 107 | CHOP confirm 86
COc1ccc(OC)c(/C(O)=C/C(=O)C(=O)Nc2cc(C)cc(C)c2)c1	CHOP inhibitor 105 (no result: b-catenin transl) | CHOP confirm inactive
Cc1cccc(-n2nnc3c(=O)n(Cc4ccccn4)cnc32)c1	none
CCN(CC)S(=O)(=O)c1cccc(NC(=O)Nc2cccc(C(F)(F)F)c2)c1	L major viab 100.5, CHOP inhibitor 99.9 (no result: b-catenin transl) | CHOP confirm 124.0
CN1C(=O)NC(c2ccccc2)C2=C1CN(c1ccc3ccccc3c1)C2=O (stereo unspecified)	CHOP inhibitor 96.3 | CHOP confirm inactive
CCCn1nc(NC(=O)C2CCCO2)c2cc3cccc(C)c3nc21 (stereo unspecified)	none (no result: MT stabilizer, L major viab, Autophagy HCS)
CN=C(NC1CCCCC1)c1ccc(Cl)cc1	none
COc1ccc([N+](=O)[O-])cc1N(CC(O)CN(C)C)S(=O)(=O)c1ccccc1 (stereo unspecified)	none
CNC(=O)C(=O)Nc1nc(C23CC4CC(CC(C4)C2)C3)cs1	none
Nc1c(C(=O)Nc2ccccc2)c2nc3ccccc3nc2n1CCCN1CCOCC1	CHOP inhibitor 99.9 (no result: MT stabilizer, L major viab, Autophagy HCS) | CHOP confirm inactive
CCCCCc1c(C)nc(Nc2ccccc2)[nH]c1=O	CHOP inhibitor 104 | CHOP confirm 86
CCCn1c(/N=C/c2c[nH]c3ccccc23)nc2ccccc21	CHOP inhibitor 105 | CHOP confirm inactive
Cc1ccc(C)c(NC(=O)/C(C#N)=C/c2cn(CC(=O)NCc3ccco3)c3ccccc23)c1	CHOP inhibitor 106 | CHOP confirm inactive
CS(=O)(=O)c1[nH]nc(-c2ccccc2)c1C#N	none (no result: MT stabilizer, L major viab, Autophagy HCS)
CCCc1cc(=O)[nH]c(SCCOc2ccc(Cl)cc2)n1	CHOP inhibitor 101 | CHOP confirm inactive
COC(=O)CSC1=C(C#N)C(=O)NC(c2ccccc2)S1 (stereo unspecified)	CHOP inhibitor 99.3 (no result: b-catenin transl) | CHOP confirm inactive
O=S1(=O)c2ccccc2N=NN1Cc1ccc(Cl)cc1	CHOP inhibitor 108.8 | CHOP confirm inactive
Cc1ccc(/C=N/NC(=O)CCCOc2ccc(Cl)cc2Cl)cc1	b-catenin transl 115, CHOP inhibitor 100 | CHOP confirm 106
c1ccc(CSc2ccc(-c3ccccn3)nn2)nc1	none
CC(C)COC(=O)NCC12C=CC(O1)C1C(=O)N(c3ccc(Cl)cc3)C(=O)C12 (stereo unspecified)	none (no result: b-catenin transl)
O=[N+]([O-])c1ccc(N/N=C/c2c[nH]c3ccccc23)c(S(=O)(=O)Nc2ccc(Cl)cc2)c1	CHOP inhibitor 106.4, Autophagy HCS active | CHOP confirm inactive
COC(=O)NC(=S)Nc1ccc(Oc2ccc(Cl)cc2)c(Cl)c1	none
CCN(CC)S(=O)(=O)c1ccc(OCCNS(C)(=O)=O)cc1	none
Cc1ccc(C(=O)COC(=O)c2cn3ccccc3n2)cc1	none
Cn1c2ccccc2c(=O)c2c(=O)n(C3CCCCCC3)c(C3CCCCC3)nc21	L major viab 74, CHOP inhibitor 105 | CHOP confirm 122
COc1ccc(S(=O)(=O)Nc2ccc(O)c(Sc3ncn[nH]3)c2)cc1	none
CCCCC1CC1C(=O)Nc1ccc(OC)c(OC)c1 (stereo unspecified)	none
CCOc1ccc(-n2c(SCC(=O)Nc3ccc(Br)cc3)nc3n[nH]c(C)c3c2=N)cc1	CHOP inhibitor 103.4 | CHOP confirm 107.6
CCOC(=O)N1CCN(S(=O)(=O)c2ccc(C)c(C)c2C)CC1	none
CN1C(=O)/C(=C/c2cc(N=Nc3ccccc3)ccc2O)SC1=S	CHOP inhibitor 104.4 | CHOP confirm 104.0
COc1ccc(CCn2c(C3CCCCC3)nc3c(c(=O)c4ccccc4n3C)c2=O)cc1	b-catenin transl 51, CHOP inhibitor 100 (no result: MT stabilizer, L major viab, Autophagy HCS) | CHOP confirm inactive
CCOC(=O)N1CCC(n2c(=S)[nH]c3cc(OCC)c(OCC)cc3c2=O)CC1	CHOP inhibitor 101.0, Autophagy HCS active (no result: b-catenin transl) | CHOP confirm 98.0
CCOP(=O)(OCC)C(C#N)=C1SCN(c2ccccc2)CS1	none (no result: b-catenin transl, CHOP inhibitor)
Cc1c(/C=N/n2cnnc2)c2ccccc2n1CCOc1ccc(Cl)cc1	none
CN(C)S(=O)(=O)c1ccc(N2CCCC2)c(C(=O)Nc2nc3ccc(F)cc3s2)c1	none
Cc1ccc(/C=C2\SC(=S)N(CCCC(=O)Nc3ccc(O)cc3)C2=O)cc1	CHOP inhibitor 100 (no result: MT stabilizer, L major viab, Autophagy HCS) | CHOP confirm 114
Cc1cc(C)nc(NC(=O)NS(=O)(=O)N2CCCCCC2)n1	none
CCOc1ccc(-n2c(SCC(=O)c3c(N)n(C)c(=O)n(C)c3=O)nnc2-c2cccnc2)cc1	none (no result: b-catenin transl)

Compound activity deposited in PubChem by several laboratories.
